From ChEMBL document CHEMBL4308831, “Developing a Biased Unmatched Bivalent Ligand (BUmBL) Design Strategy to Target the GPCR Homodimer Allosteric Signaling (cAMP over β-Arrestin 2 Recruitment) Within the Melanocortin Receptors” (J Med Chem, 2018) come the findings set out here.

Test [1] has as its target T1, Melanocortin receptor 4 (Homo sapiens, UniProt P32245). The test can be described thus: Antagonist activity at human FLAG-tagged MC4R expressed in HEK293 cells assessed as reduction in NDP-MSH-induced intracellular cAMP accumulation after 2 hrs by AlphaScreen assay. The class given is functional, cell-based. The conditions noted are these: read-out: pA2 (converted). The method, boiled down: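 Stable hMC4R-Flag HEK293 cells in IBMX-containing HBSS stimulation buffer with AlphaScreen cAMP beads, 10,000 cells/well, stimulated 2 h at room temperature. Antagonist ligands tested dose-dependently against NDP-MSH stimulation; pA2 from Schild regression. Duplicate points, at least three independent experiments.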
For orientation: cAMP levels reflect the balance of adenylyl cyclase and phosphodiesterase activity.

The target in test [2] is T1, Melanocortin receptor 4. The test is described as follows: Agonist activity at human FLAG-tagged MC4R expressed in HEK293 cells assessed as induction of intracellular cAMP accumulation at 10 uM after 2 hrs by AlphaScreen assay relative to NDP-MSH. The test is classed as functional, cell-based. In short, it runs like this:
(§1)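 Stable HEK293 lines (G418 selection) carrying the receptor in pcDNA3, detached with Versene and resuspended in HBSS stimulation buffer containing 0.5 mM IBMX, 5 mM HEPES, 0.1% BSA, pH 7.4, with anti-cAMP acceptor beads; 10,000 cells/well. Ligand 10^-13 to 10^-4 M final, 2 h at room temperature in the dark, then donor beads in lysis buffer for 2 h. Duplicates, ≥3 experiments; curves normalized and flipped relative to controls.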

The target of test [3] is T1, Melanocortin receptor 4. The test can be described thus: Agonist activity at human FLAG-tagged MC4R expressed in HTLA cells assessed as induction of beta-arrestin recruitment at 10 uM after 18 hrs by Presto-tango assay relative to NDP-MSH. The class given is cell-based. In short, it runs like this:
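HTLA cells (HEK293 with tTA-luciferase reporter and β-arrestin2-TEV) transiently transfected by calcium phosphate with hMC4R PRESTO-Tango construct (4 µg/plate), held 15–24 h at 35 °C and 3% CO2, then plated at 20,000 cells/well in 1% dialyzed FBS. Ligands 10^-12 to 10^-5 M in HEPES/HBSS pH 7.4, 18 h at 37 °C; Bright-Glo luminescence. Duplicates, ≥3 experiments.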
(In general: Activated receptors often draw arrestin, which recruitment assays turn into a signal.)

For test [4], the target named is Melanocortin receptor 4 (Mus musculus) (UniProt P56450). The test can be described thus: Agonist activity at mouse MC4R expressed in HEK293 cells assessed as induction of intracellular cAMP accumulation after 2 hrs by AlphaScreen assay. The test is classed as functional, cell-based. The method, boiled down:
as §1

The target of test [5] is T1, Melanocortin receptor 4. The test can be described thus: Selectivity ratio of EC50 for agonist activity at human FLAG-tagged MC4R expressed in HTLA cells assessed as induction of beta-arrestin recruitment to EC50 for agonist activity at human FLAG-tagged MC4R expressed in HEK293 cells assessed as induction of intracellular cAMP accumulation. The test is classed as functional, cell-based.

Test [6] addresses Melanocortin receptor 4 (Mus musculus) (UniProt P56450). The test is described as follows: Effect on protein-protein interaction of mouse Nano-Luc-tagged MC4R/mouse Halo-tagged MC4R homodimer expressed in HEK293 cells at 10^-9 to 10^-5 M up to 10 mins by BRET assay. The class given is cell-based. (Bioluminescence resonance energy transfer reports proximity on the nanometre scale.)

For test [7] the target is unchanged. The test is described as follows: Decrease in protein-protein interaction of mouse Nano-Luc-tagged MC4R/mouse Halo-tagged MC4R homodimer expressed in HEK293 cells up to 10 mins by BRET assay. The class given is cell-based.
Test [8] has as its target T1, Melanocortin receptor 4. The test can be described thus: Agonist activity at human FLAG-tagged MC4R expressed in HEK293 cells assessed as induction of intracellular cAMP accumulation after 2 hrs by AlphaScreen assay. The test is classed as functional, cell-based.

Activity calls are given as the source filed them. The calls are words filed in the database; no cut-off is given here. Non-standard residues stand in square brackets, D forms with d. Residues, ends and D or L forms follow the SMILES beside them. d2Nal = N[C@H](Cc1ccc2ccccc2c1)C(=O)O

Melanocortin receptor 4 (Mus musculus), sequence (P56450 whole entry): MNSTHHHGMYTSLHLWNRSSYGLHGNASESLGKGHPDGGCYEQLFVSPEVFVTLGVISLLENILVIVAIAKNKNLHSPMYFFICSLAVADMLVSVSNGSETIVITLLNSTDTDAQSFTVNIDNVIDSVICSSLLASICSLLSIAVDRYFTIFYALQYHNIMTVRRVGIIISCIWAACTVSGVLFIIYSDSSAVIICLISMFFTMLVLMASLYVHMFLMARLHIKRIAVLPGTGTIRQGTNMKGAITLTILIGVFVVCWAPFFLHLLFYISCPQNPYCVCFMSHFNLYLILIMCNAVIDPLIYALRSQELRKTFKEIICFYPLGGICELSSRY
T1 sequence (P32245 whole entry): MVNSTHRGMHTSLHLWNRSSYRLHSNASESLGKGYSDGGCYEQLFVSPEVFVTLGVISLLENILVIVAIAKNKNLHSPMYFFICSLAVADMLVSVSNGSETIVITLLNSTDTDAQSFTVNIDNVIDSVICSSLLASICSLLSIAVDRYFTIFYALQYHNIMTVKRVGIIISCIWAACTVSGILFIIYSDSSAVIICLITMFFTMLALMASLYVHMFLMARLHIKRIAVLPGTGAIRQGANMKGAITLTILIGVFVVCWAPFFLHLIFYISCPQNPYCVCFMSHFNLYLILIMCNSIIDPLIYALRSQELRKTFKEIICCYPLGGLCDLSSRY

Regarding `CC(=O)N[C@@H](Cc1cnc[nH]1)C(=O)N[C@H](Cc1ccc2ccccc2c1)C(=O)N[C@@H](CCCNC(=N)N)C(=O)N[C@@H](Cc1c[nH]c2ccccc12)C(=O)N1CCC[C@H]1C(=O)NCC(=O)N1CCC[C@H]1C(=O)NCC(=O)N1CCC[C@H]1C(=O)NCC(=O)N1CCC[C@H]1C(=O)NCC(=O)N1CCC[C@H]1C(=O)NCC(=O)N1CCC[C@H]1C(=O)NCC(N)=O` (Ac-H[d2Nal]RWPGPGPGPGPGPG-NH2), in test [1], the Kb was 0.0525 µM. Further, the Activity is 55% in test [2] and 30% in test [3].

Take `CC(=O)N[C@@H](Cc1cnc[nH]1)C(=O)N[C@H](Cc1ccccc1)C(=O)N[C@@H](CCCNC(=N)N)C(=O)N[C@@H](Cc1c[nH]c2ccccc12)C(=O)NCCCOCCOCCOCCCNC(=O)COCC(=O)N[C@@H](Cc1cnc[nH]1)C(=O)N[C@H](Cc1ccc2ccccc2c1)C(=O)N[C@@H](CCCNC(=N)N)C(=O)N[C@@H](Cc1c[nH]c2ccccc12)C(N)=O`: in test [4], the outcome was Active. Further, the Activity in test [3] was found to be 45%. Also, in test [5], the Ratio EC50 was 3000.

`CC(=O)N[C@@H](Cc1cnc[nH]1)C(=O)N[C@H](Cc1ccc2ccccc2c1)C(=O)N[C@@H](CCCNC(=N)N)C(=O)N[C@@H](Cc1c[nH]c2ccccc12)C(=O)NCCCOCCOCCOCCCNC(=O)COCC(=O)N[C@@H](Cc1cnc[nH]1)C(=O)N[C@H](Cc1ccc2ccccc2c1)C(=O)N[C@@H](CCCNC(=N)N)C(=O)N[C@@H](Cc1c[nH]c2ccccc12)C(N)=O`: the outcome in test [4] and in test [6] was inactive. In test [1], the Kb is 0.0158 µM. Also, the Activity in test [2] amounted to 70%; in test [3], 10%.

As to `CC(=O)N[C@@H](Cc1cnc[nH]1)C(=O)N[C@H](Cc1ccc2ccccc2c1)C(=O)N[C@@H](CCCNC(=N)N)C(=O)N[C@@H](Cc1c[nH]c2ccccc12)C(=O)NCCCOCCOCCOCCCNC(=O)COCC(=O)N[C@@H](Cc1cnc[nH]1)C(=O)N[C@H](Cc1ccccc1)C(=O)N[C@@H](CCCNC(=N)N)C(=O)N[C@@H](Cc1c[nH]c2ccccc12)C(N)=O`, in test [3], the Activity worked out at 20%. Also, the Ratio EC50 in test [5] amounted to 3000.

On to `CC(=O)N[C@@H](Cc1cnc[nH]1)C(=O)N[C@H](Cc1ccc2ccccc2c1)C(=O)N[C@@H](CCCNC(=N)N)C(=O)N[C@@H](Cc1c[nH]c2ccccc12)C(=O)N1CCC[C@H]1C(=O)NCC(=O)N1CCC[C@H]1C(=O)NCC(=O)N1CCC[C@H]1C(=O)NCC(=O)N1CCC[C@H]1C(=O)NCC(=O)N1CCC[C@H]1C(=O)NCC(=O)N1CCC[C@H]1C(=O)NCC(=O)N[C@@H](Cc1cnc[nH]1)C(=O)N[C@H](Cc1ccccc1)C(=O)N[C@@H](CCCNC(=N)N)C(=O)N[C@@H](Cc1c[nH]c2ccccc12)C(N)=O`, for which the Activity in test [3] turned out to be 55%. In test [5], the Ratio EC50 came to 3000.

For `CC(=O)N[C@@H](Cc1cnc[nH]1)C(=O)N[C@H](Cc1ccccc1)C(=O)N[C@@H](CCCNC(=N)N)C(=O)N[C@@H](Cc1c[nH]c2ccccc12)C(N)=O`, the Activity result in test [7] is “Dose-dependent effect”. In addition, the outcome in test [4] was Active.

Turning to `CC(=O)N[C@@H](Cc1cnc[nH]1)C(=O)N[C@H](Cc1ccccc1)C(=O)N[C@@H](CCCNC(=N)N)C(=O)N[C@@H](Cc1c[nH]c2ccccc12)C(=O)NCCCOCCOCCOCCCNC(=O)COCC(=O)N[C@@H](Cc1cnc[nH]1)C(=O)N[C@H](Cc1ccccc1)C(=O)N[C@@H](CCCNC(=N)N)C(=O)N[C@@H](Cc1c[nH]c2ccccc12)C(N)=O`, the Activity result in test [7] is “Dose-dependent effect”. Besides, in test [4], the result was Active.

As to `CC(=O)N[C@@H](Cc1c[nH]cn1)C(=O)N[C@H](Cc1ccc2ccccc2c1)C(=O)N[C@@H](CCCN=C(N)N)C(=O)N[C@@H](Cc1c[nH]c2ccccc12)C(N)=O`, the result in test [4] and in test [6] was inactive. Further, the values for the Activity in test [2] and in test [3] were 50% and 30%, respectively.

Take `N=C(N)NCCC[C@H](NC(=O)[C@@H](Cc1ccc2ccccc2c1)NC(=O)[C@H](Cc1cnc[nH]1)NC(=O)COCC(=O)NCCCOCCOCCOCCCN)C(=O)N[C@@H](Cc1c[nH]c2ccccc12)C(N)=O`: the Kb in test [1] was 0.0135 µM. Further, the Activity in test [2] was found to be 50%; in test [3], 20%.

Regarding `CC(=O)N[C@@H](Cc1cnc[nH]1)C(=O)N[C@H](Cc1ccc2ccccc2c1)C(=O)N[C@@H](CCCNC(=N)N)C(=O)N[C@@H](Cc1c[nH]c2ccccc12)C(=O)NCCCOCCOCCOCCCNC(=O)COCC(N)=O`, the Kb in test [1] was 0.00759 µM. The Activity in test [2] was found to be 55%; in test [3] it was 15%.

In the case of `CC(=O)N[C@@H](Cc1cnc[nH]1)C(=O)N[C@H](Cc1ccc2ccccc2c1)C(=O)N[C@@H](CCCNC(=N)N)C(=O)N[C@@H](Cc1c[nH]c2ccccc12)C(N)=O`, the Kb in test [1] was 0.0151 µM.

In general, EC50 refers to the concentration at which the effect is half-maximal. `CC(=O)N[C@@H](Cc1cnc[nH]1)C(=O)N[C@H](Cc1ccc2ccccc2c1)C(=O)N[C@@H](CCCNC(=N)N)C(=O)N[C@@H](Cc1c[nH]c2ccccc12)C(=O)NCCCOCCOCCOCCCNC(=O)COCC(=O)NCCCOCCOCCOCCCNC(=O)COCC(=O)N[C@@H](Cc1cnc[nH]1)C(=O)N[C@H](Cc1ccccc1)C(=O)N[C@@H](CCCNC(=N)N)C(=O)N[C@@H](Cc1c[nH]c2ccccc12)C(N)=O`: in test [3], the Activity amounted to 25%. The EC50 in test [8] was found to be 0.0059 µM. Moreover, the Ratio EC50 in test [5] is 3000.
